molecular target: T1, OR13H1 (Homo sapiens) (UniProt Q8NG92); conditions: stereoisomer not certain
T1 sequence (whole entry): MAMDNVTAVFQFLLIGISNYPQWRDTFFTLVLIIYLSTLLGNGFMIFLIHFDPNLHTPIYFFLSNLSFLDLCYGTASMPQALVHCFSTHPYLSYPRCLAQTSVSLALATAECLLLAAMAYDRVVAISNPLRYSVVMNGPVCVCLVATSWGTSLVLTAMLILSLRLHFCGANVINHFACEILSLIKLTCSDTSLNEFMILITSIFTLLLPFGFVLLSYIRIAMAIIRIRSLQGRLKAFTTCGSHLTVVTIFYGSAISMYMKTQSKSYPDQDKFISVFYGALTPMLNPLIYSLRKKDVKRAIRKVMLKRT
In short: (§1)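 Transient luciferase assays in mammalian cell lines were common, though methods varied by source. The values come from published papers and their supplementary material, with extra details from the original authors when needed. Responsive refers to a measured signal the original authors judged statistically different from baseline, and non-responsive (inactive) to the remainder.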
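Further: active if original authors judged signal statistically different from baseline.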

Odorant receptor agonist call, inactive:
CCCCC(S)C(C)CO (stereo not given)
CC(CO)CS (stereo not given)
CCC1OC(=O)C(O)=C1C (stereo not given)
CC1CCCCCCCCCCCCC(=O)C1 (stereo not given)
CC1=C(O)C(=O)OC1C (stereo not given)
CCCCCC(S)C(C)CO (stereo not given)
CCCCCC(=O)C(C)C(C)=O (stereo not given)
CCCC(S)CCOC(C)=O (stereo not given)
CCCCCCC=CCCC=O
CCC(S)C(C)CO (stereo not given)
CC1=C(O)C(=O)C(C)O1 (stereo not given)
CCC1OC(C)=C(O)C1=O (stereo not given)
CC1=NC(C)C(C)S1 (stereo not given)
Cc1cnc(C)c(C)n1
CC(=O)c1c(C)c([N+](=O)[O-])c(C(C)(C)C)c([N+](=O)[O-])c1C

molecular target: T2, OR13J1 (Homo sapiens) (UniProt Q8NGT2); conditions: stereoisomer not certain
T2 sequence (whole entry): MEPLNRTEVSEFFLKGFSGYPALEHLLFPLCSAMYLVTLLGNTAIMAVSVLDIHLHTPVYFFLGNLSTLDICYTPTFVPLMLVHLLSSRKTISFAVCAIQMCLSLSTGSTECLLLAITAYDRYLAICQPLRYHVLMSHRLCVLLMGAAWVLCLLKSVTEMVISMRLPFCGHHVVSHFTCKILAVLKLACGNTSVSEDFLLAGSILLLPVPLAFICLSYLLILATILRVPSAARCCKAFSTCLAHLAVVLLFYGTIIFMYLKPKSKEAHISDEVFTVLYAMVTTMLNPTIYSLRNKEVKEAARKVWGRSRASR
In short: as §1

Odorant receptor agonist call, inactive:
CCCCC(S)C(C)CO (stereo not given)
CC(CO)CS (stereo not given)
CCC1OC(=O)C(O)=C1C (stereo not given)
CC1CCCCCCCCCCCCC(=O)C1 (stereo not given)
CC1=C(O)C(=O)OC1C (stereo not given)
CCCCCC(S)C(C)CO (stereo not given)
CCCCCC(=O)C(C)C(C)=O (stereo not given)
CCCC(S)CCOC(C)=O (stereo not given)
CCCCCCC=CCCC=O
CCC(S)C(C)CO (stereo not given)
CC1=C(O)C(=O)C(C)O1 (stereo not given)
CCC1OC(C)=C(O)C1=O (stereo not given)
CC1=NC(C)C(C)S1 (stereo not given)
Cc1cnc(C)c(C)n1
CC(=O)c1c(C)c([N+](=O)[O-])c(C(C)(C)C)c([N+](=O)[O-])c1C
